Results on one molecule are retold here after ChEMBL document CHEMBL1828581 (J Med Chem, 2011).

Data set [1] deals with Plasmodium berghei. The data set can be described thus: Antimalarial activity against Plasmodium berghei infected in NMRI mouse assessed as parasitized red blood cells level at 30 mg/kg, po administered as single dose 4 hrs post infection measured on day 4 (reference value: 78%).
Data set [2] deals with Plasmodium falciparum. In words: Antimalarial activity against erythrocyte stages of chloroquine-resistant Plasmodium falciparum K1 infected in human erythrocytes by lactate dehydrogenase assay. It is filed as functional, organism-based. An outline of the steps: (§1)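 Asexual blood-stage P. falciparum in continuous culture (modified Trager–Jensen), read out by parasite lactate dehydrogenase. Stocks are 2 mg/mL in DMSO or methanol. […] IC50 comes from nonlinear dose–response fitting.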

For data set [3], the target named is T1, Chloroquine resistance transporter (Plasmodium falciparum) (UniProt Q9N623).
T1 sequence (whole entry): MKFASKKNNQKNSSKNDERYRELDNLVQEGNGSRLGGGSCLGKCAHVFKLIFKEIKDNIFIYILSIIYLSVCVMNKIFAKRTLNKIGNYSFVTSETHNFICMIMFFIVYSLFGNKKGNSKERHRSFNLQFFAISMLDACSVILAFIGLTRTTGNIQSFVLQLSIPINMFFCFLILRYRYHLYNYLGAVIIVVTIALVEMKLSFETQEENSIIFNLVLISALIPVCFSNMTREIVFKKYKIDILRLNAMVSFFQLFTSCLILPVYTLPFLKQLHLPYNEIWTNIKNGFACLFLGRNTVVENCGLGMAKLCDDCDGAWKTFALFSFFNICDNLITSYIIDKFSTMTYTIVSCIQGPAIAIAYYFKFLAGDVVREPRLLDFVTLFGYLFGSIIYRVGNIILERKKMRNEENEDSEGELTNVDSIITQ
The data set can be described thus: Inhibition of chloroquine-sensitive Plasmodium falciparum D10 chloroquine resistance transporter expressed in xenopus laevis oocytes assessed as inhibition of [3H]chloroquine uptake after 1 to 2 hrs. It counts as cell-based. Particulars: Oocyte.

The subject of data set [4] is Plasmodium berghei. In words: Antimalarial activity against Plasmodium berghei infected in NMRI mouse assessed as parasitized red blood cells level at 100 mg/kg, po administered as single dose 4 hrs post infection measured on day 4 (reference value: 78%).
Data set [5] can be described thus: Selectivity index, ratio of IC50 for CHO cells to IC50 for chloroquine-sensitive Plasmodium falciparum D10. It counts as toxicity, cell-based. The note with it: hamster, read-out: Ratio IC50. An outline of the steps:
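The D10 value came from parasite lactate dehydrogenase read-out on erythrocytic cultures, 10 two-fold dilutions from 100 ng/mL, with nonlinear dose–response fitting.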

In data set [6] the test system is Plasmodium berghei. In words: Antimalarial activity against Plasmodium berghei infected in NMRI mouse assessed as reduction of parasitemia level at 100 mg/kg, po administered as single dose 4 hrs post infection (reference value: 0.16%). Also on record: scale not given: the % may be the effect or the level left.
Data set [7] can be described thus: Dissociation constant, pKa of the compound with basic tertiary amino group by pH titration method. It counts as physicochemical.
The subject of data set [8] is Plasmodium falciparum. The data set can be described thus: Resistance index, ratio of IC50 for chloroquine-resistant Plasmodium falciparum W2 to IC50 for chloroquine-sensitive Plasmodium falciparum D10. It counts as functional. An outline of the steps: (§2)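 Resistance index is the IC50 against the resistant strain divided by the IC50 against D10. Both IC50s come from the lactate dehydrogenase growth assay on asexual blood stages, run by the same serial-dilution protocol.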

The subject of data set [9] is Plasmodium falciparum. In words: Resistance index, ratio of IC50 for chloroquine-resistant Plasmodium falciparum Dd2 to IC50 for chloroquine-sensitive Plasmodium falciparum D10. It is filed as functional. An outline of the steps: as §2
The subject of data set [10] is Plasmodium falciparum. In words: Resistance index, ratio of IC50 for chloroquine-resistant Plasmodium falciparum RSA11 to IC50 for chloroquine-sensitive Plasmodium falciparum D10. It counts as functional. The method, boiled down: as §2
Data set [11] deals with Plasmodium falciparum. The data set can be described thus: Antimalarial activity against erythrocyte stages of chloroquine-sensitive Plasmodium falciparum D10 infected in human erythrocytes by lactate dehydrogenase assay. It is filed as functional, organism-based. An outline of the steps: as §1
In data set [12] the test system is Plasmodium falciparum. In words: Antimalarial activity against erythrocyte stages of chloroquine-resistant Plasmodium falciparum RSA11 infected in human erythrocytes by lactate dehydrogenase assay. It counts as functional, organism-based. An outline of the steps: as §1
Data set [13] can be described thus: Dissociation constant, pKa of the compound with quinoline heteroaromatic N atom by pH titration method. It counts as physicochemical.
Data set [14] concerns Plasmodium falciparum. The data set can be described thus: Antimalarial activity against erythrocyte stages of chloroquine-resistant Plasmodium falciparum W2 infected in human erythrocytes by lactate dehydrogenase assay. It is filed as functional, organism-based. An outline of the steps: as §1
Data set [15] in a line: Inhibition of beta-hematin formation assessed as equivalents of drug relative to hematin for 50% inhibition at pH 4.5 by BHIA assay. It counts as functional. The method, boiled down:
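β-Hematin formation mediated by 4.5 M acetate, pH 4.5, in a 96-well plate format. Unconverted hematin is dissolved with 5% (v/v) aqueous pyridine at pH 7.5, which leaves β-hematin undissolved. Result expressed as equivalents of compound relative to hematin at 50% inhibition.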

Data set [16] concerns the target T2, Chloroquine resistance transporter (Plasmodium falciparum, UniProt Q9N623).
T2 sequence (Q9N623 whole entry): T1 sequence (whole entry)
The data set can be described thus: Inhibition of chloroquine-resistant Plasmodium falciparum Dd2 chloroquine resistance transporter expressed in xenopus laevis oocytes assessed as inhibition of [3H]chloroquine uptake after 1 to 2 hrs. It counts as cell-based, Oocyte.

Data set [17] relates to Plasmodium falciparum. In words: Antimalarial activity against erythrocyte stages of chloroquine-resistant Plasmodium falciparum Dd2 infected in human erythrocytes by lactate dehydrogenase assay. It counts as functional, organism-based. The method, boiled down:
as §1

Data set [18] has as its system Plasmodium berghei. In words: Antimalarial activity against Plasmodium berghei infected in NMRI mouse assessed as host survival time at 100 mg/kg, po administered as a single dose 4 hrs post infection (reference value: 4 days).
In data set [19] the test system is Plasmodium berghei. In words: Antimalarial activity against Plasmodium berghei infected in NMRI mouse assessed as reduction of parasitemia level at 30 mg/kg, po administered as single dose 4 hrs post infection (reference value: 2.76%). The arrangement: scale not given: the % may be the effect or the level left.
For data set [20], the system named is Plasmodium falciparum. The data set can be described thus: Resistance index, ratio of IC50 for chloroquine-resistant Plasmodium falciparum K1 to IC50 for chloroquine-sensitive Plasmodium falciparum D10. It counts as functional. An outline of the steps: as §2
Another data set relates to CHO. The data set can be described thus: Cytotoxicity against CHO cells by MTT assay. It counts as cell-based. The note with it: Cricetulus griseus. An outline of the steps:
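CHO cells, MTT colorimetric growth read-out. Compound from a 2 mg/mL stock, tested from 100 μg/mL in 10-fold serial dilutions in complete medium (5 concentrations, lowest 0.01 μg/mL). Emetine reference. IC50 from nonlinear dose–response fitting; mean ± SEM, n = 3.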

Data set [21] has as its system Plasmodium berghei. In words: Antimalarial activity against Plasmodium berghei infected in NMRI mouse assessed as host survival time at 30 mg/kg, po administered as a single dose 4 hrs post infection (reference value: 4 days).

Active and inactive are the calls of the source. The calls are words filed in the database; no cut-off is given here.

As for `CN(Cc1ccccc1)Cc1ccc(CNc2ccnc3cc(Cl)ccc23)cc1`, the Activity is 2.16% with Plasmodium berghei [1], 0.12% in the data set with Plasmodium berghei [4], 99.8% in the data set with Plasmodium berghei [6] and 97% in the data set with Plasmodium berghei [19]. Besides, the IC50 came out at 25 nM in the data set with Plasmodium falciparum [2]; 22 nM in the data set on Plasmodium falciparum [11]; 38 nM in the data set with Plasmodium falciparum [12]; 23 nM in the data set on Plasmodium falciparum [14]; 0.32 equivalents in data set [15]; 69000 nM in data set [16]. The IC50 in the data set on Plasmodium falciparum [17] is 26 nM; in the data set with CHO it was > 249000 nM. Further, in data set [3], the inhibition result is “Active”. Further, the selectivity ratio in data set [5] was > 9220. In addition, the pKa (as a rule, the pH at which an ionisable group is half protonated) came to 9.9 in [7] and 7.56 in data set [13]. For the same molecule, the “Ratio IC50” value in the data set on Plasmodium falciparum [8] is given as 1; with Plasmodium falciparum [9], 1.2; in the data set with Plasmodium falciparum [10], 1.7; in the data set on Plasmodium falciparum [20], 0.9. For the same molecule, the Time came to 10 days in the data set with Plasmodium berghei [18] and 6.7 days in the data set with Plasmodium berghei [21].
